ChEMBL document CHEMBL1149261, “New constrained "molecular tongs" designed to dissociate HIV-1 protease dimer” (J Med Chem, 2004)

What was measured:
[1] = biological target: T1, Human immunodeficiency virus type 1 protease (Human immunodeficiency virus 1, UniProt Q72874); experiment: Inhibition of dimerization of HIV1 protease
Outline: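 Zhang kinetic analysis using the same fluorogenic DABCYL/EDANS substrate assay (pH 4.7 acetate buffer, 30 °C, ex 340/em 490 nm). Initial substrate held constant; at least four protease concentrations (4.7–13.6 nM) tested at several inhibitor concentrations. Dimerization inhibition constant Kid derived from Zhang plots.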

[2] = biological target: T1, Human immunodeficiency virus type 1 protease; experiment: Inhibition of HIV1 protease
Outline: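 Protease activity read with fluorogenic substrate DABCYL-γ-Abu-Ser-Gln-Asn-Tyr-Pro-Ile-Val-Gln-EDANS in 100 mM sodium acetate, 1 mM EDTA, 1 M NaCl, pH 4.7, 30 °C. Substrate and inhibitor (DMSO, 3% v/v final) preincubated 3 min, then enzyme added (7.5 nM final). Fluorescence (ex 340, em 490 nm) followed 3 min. 8–10 inhibitor concentrations; IC50 fitted to %inhibition = 100[I]0/(IC50+[I]0).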

[3] = biological target: Human immunodeficiency virus type 1 protease (Human immunodeficiency virus 1) (UniProt Q72874); experiment: Inhibition of HIV1 protease at 5.7 uM
Outline: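 Fluorogenic assay with DABCYL-γ-Abu-Ser-Gln-Asn-Tyr-Pro-Ile-Val-Gln-EDANS substrate, in 100 mM sodium acetate, 1 mM EDTA and 1 M NaCl at pH 4.7 and 30 °C, with 3% v/v DMSO final. Substrate and inhibitor were preincubated for 3 min. The reaction was started with HIV-1 protease (7.5 nM final). The fluorescence increase (ex 340/em 490 nm) was followed over 3 min and compared with a substrate-only blank to give % inhibition.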

inhibition [3] | Compound | Ki [1] | IC50 [2] | Ki [2]
– | COC(=O)[C@@H](NC(=O)[C@H](CC(C)C)NC(=O)[C@@H](NC(=O)CCCOc1ccc2ccc(OCCCC(=O)N[C@@H](CCC(=O)OC(C)(C)C)C(=O)N[C@@H](CC(C)C)C(N)=O)cc2c1)C(C)C)C(C)C | 420 nM | 1100 nM | –
– | COC(=O)[C@H](CC(C)C)NC(=O)[C@@H](NC(=O)CCCOc1ccc2ccc(OCCCC(=O)N[C@H](C(=O)N[C@@H](CC(C)C)C(=O)N[C@H](C(=O)OC)C(C)C)C(C)C)cc2n1)[C@@H](C)O | 1500 nM | 1400 nM | –
– | COC(=O)[C@@H](NC(=O)[C@H](CC(C)C)NC(=O)[C@@H](NC(=O)CCCOc1ccc2ccc(OCCCC(=O)N[C@H](C(=O)N[C@@H](CC(C)C)C(=O)N[C@H](C(=O)OC)C(C)C)C(C)C)nc2c1)C(C)C)C(C)C | 130 nM | 1400 nM | –
– | COC(=O)[C@@H](NC(=O)[C@H](CC(C)C)NC(=O)[C@@H](NC(=O)CCCOc1ccc2ccc(OCCCC(=O)N[C@@H](CCC(=O)OC(C)(C)C)C(=O)N[C@@H](CC(C)C)C(N)=O)nc2c1)C(C)C)C(C)C | 530 nM | 1800 nM | –
20% | COC(=O)[C@@H](NC(=O)[C@H](CC(C)C)NC(=O)[C@@H](NC(=O)CCCOc1ccc2ccc(OCCCC(=O)N[C@@H](CCC(=O)O)C(=O)N[C@@H](CC(C)C)C(N)=O)nc2c1)C(C)C)C(C)C | – | – | –
– | COC(=O)[C@@H](NC(=O)[C@H](CC(C)C)NC(=O)[C@@H](NC(=O)CCCOc1ccc2ccc(OCCCC(=O)N[C@@H](CCC(=O)O)C(=O)N[C@@H](CC(C)C)C(N)=O)cc2c1)C(C)C)C(C)C | 900 nM | 2800 nM | –
– | COC(=O)[C@@H](NC(=O)[C@H](CC(C)C)NC(=O)[C@@H](NC(=O)CCCOc1ccc2ccc(OCCCC(=O)N[C@@H](Cc3ccc(O)cc3)C(=O)N[C@@H](CCC(=O)OC(C)(C)C)C(=O)N[C@@H](CC(C)C)C(N)=O)cc2c1)C(C)C)C(C)C | 230 nM | 1100 nM | –
– | COC(=O)[C@H](CC(C)C)NC(=O)[C@@H](NC(=O)CCCOc1ccc2ccc(OCCCC(=O)N[C@H](C(=O)N[C@@H](CC(C)C)C(=O)N[C@H](C(=O)OC)C(C)C)C(C)C)cc2c1)[C@@H](C)O | 1400 nM | 4000 nM | 10300 nM
– | CC[C@H](C)[C@H](NC(=O)[C@H](CCC(N)=O)NC(=O)CCCOc1ccc2ccc(OCCCC(=O)N[C@H](C(=O)N[C@@H](CC(C)C)C(=O)N[C@H](C(=O)OC)C(C)C)C(C)C)cc2c1)C(=O)N[C@H](C(N)=O)[C@@H](C)O | 2300 nM | 2800 nM | –
– | CC[C@H](C)[C@H](NC(=O)CCCOc1ccc2ccc(OCCCC(=O)N[C@H](C(=O)N[C@@H](CC(C)C)C(=O)N[C@H](C(=O)OC)C(C)C)C(C)C)cc2n1)C(=O)N[C@H](C(=O)N[C@@H](CC(C)C)C(=O)OC)[C@@H](C)O | 400 nM | 5300 nM | –
30% | CC[C@H](C)[C@H](NC(=O)[C@H](CCC(N)=O)NC(=O)CCCOc1ccc2ccc(OCCCC(=O)N[C@H](C(=O)N[C@@H](CC(C)C)C(=O)N[C@H](C(=O)OC)C(C)C)C(C)C)cc2n1)C(=O)N[C@H](C(N)=O)[C@@H](C)O | – | – | –
– | CC[C@H](C)[C@H](NC(=O)CCCOc1ccc2ccc(OCCCC(=O)N[C@H](C(=O)N[C@@H](CC(C)C)C(=O)N[C@H](C(=O)OC)C(C)C)C(C)C)cc2c1)C(=O)N[C@H](C(N)=O)[C@@H](C)O | 1500 nM | 4300 nM | 6200 nM
– | COC(=O)[C@@H](NC(=O)[C@H](CC(C)C)NC(=O)[C@@H](NC(=O)CCCOc1ccc2ccc(OCCCC(=O)N[C@@H](Cc3ccc(O)cc3)C(=O)N[C@@H](CCC(=O)OC(C)(C)C)C(=O)N[C@@H](CC(C)C)C(N)=O)nc2c1)C(C)C)C(C)C | 410 nM | 1000 nM | –
– | COC(=O)[C@H](CC(N)=O)NC(=O)[C@H](CC(C)C)NC(=O)[C@@H](NC(=O)CCCOc1ccc2ccc(OCCCC(=O)N[C@H](C(=O)N[C@@H](CC(C)C)C(=O)N[C@H](C(=O)OC)C(C)C)C(C)C)cc2n1)[C@@H](C)O | 80 nM | 5100 nM | –
– | COC(=O)[C@@H](NC(=O)[C@H](CC(C)C)NC(=O)[C@@H](NC(=O)CCCOc1ccc2ccc(OCCCC(=O)N[C@H](C(=O)N[C@@H](CC(C)C)C(=O)N[C@H](C(=O)OC)C(C)C)C(C)C)cc2c1)C(C)C)C(C)C | 560 nM | 3500 nM | –
– | CC[C@H](C)[C@H](NC(=O)CCCOc1ccc2ccc(OCCCC(=O)N[C@H](C(=O)N[C@@H](CC(C)C)C(=O)N[C@H](C(=O)OC)C(C)C)C(C)C)cc2n1)C(=O)N[C@H](C(N)=O)[C@@H](C)O | 250 nM | 1700 nM | 4300 nM

Compound | inhibition [3] | Ki [1] | IC50 [2] | Ki [2]
CC[C@@H](C)[C@H](NC(=O)[C@@H](NC(=O)CCCOc1ccc2ccc(OCCCC(=O)N[C@H](C(=O)N[C@H](C(=O)N[C@H](C(=O)OC)C(C)C)[C@H](C)CC)[C@@H](C)O)nc2c1)[C@@H](C)O)C(=O)N[C@H](C(=O)OC)C(C)C | 45% | 1900 nM | – | –
